Active and inactive are the calls of the source. No cut-off for these calls is given here.
How the values were obtained:
REH = experiment: Cytostatic activity against eFluor670-labelled human REH cells assessed as live cells at 2 umol/L measured on day 3 by Hoechst-33258 staining-based FACS analysis (reference value: 90.2%); type: functional
[1] = Cytotoxicity against PHA/LPS-stimulated CD3-positive T-lymphocytes in eFluor-670-labeled human PBMC assessed as divided cells at 2 umol/L administered post 18 hrs of PHA/LPS-stimulation measured after 72 hrs by Hoechst-33258 staining-based FACS analysis (reference value: 24.2%); type: toxicity; settings: t-cell, 2 µM
Outline: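 PBMC were labelled with 1 μmol/L CPD, stimulated with PHA (5 μg/mL) plus LPS (1 μg/mL), and seeded at 3 × 10^5 cells/well in 300 μL. Compound was added after 18 h and left for 72 h. Cells were stained with anti-CD3. Unstimulated cells set the CPD+ gate. Proliferation index, division index and % divided were calculated for CPD+CD3+ Hoechst-negative cells.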

[2] = molecular target: Myc proto-oncogene protein (Homo sapiens) (UniProt P01106); experiment: Inhibition of C-MYC in human Jurkat cells assessed as decrease in GLS level at EC50 measured after 24 hrs by RT-qPCR analysis; type: cell-based
Chain of Myc proto-oncogene protein (Homo sapiens) (P01106 whole entry): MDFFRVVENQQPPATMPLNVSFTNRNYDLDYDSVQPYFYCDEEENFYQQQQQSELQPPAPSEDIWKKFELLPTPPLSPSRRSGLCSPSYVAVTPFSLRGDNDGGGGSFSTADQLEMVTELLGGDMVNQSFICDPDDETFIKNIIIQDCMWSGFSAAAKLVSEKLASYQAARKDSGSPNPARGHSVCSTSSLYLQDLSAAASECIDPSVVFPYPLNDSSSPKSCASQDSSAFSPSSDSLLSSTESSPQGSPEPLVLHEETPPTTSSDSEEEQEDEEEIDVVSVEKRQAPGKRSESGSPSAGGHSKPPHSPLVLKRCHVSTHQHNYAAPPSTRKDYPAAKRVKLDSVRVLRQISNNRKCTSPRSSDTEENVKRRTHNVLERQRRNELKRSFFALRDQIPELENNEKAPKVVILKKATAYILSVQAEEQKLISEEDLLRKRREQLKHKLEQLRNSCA

inhibition [2]: Active
Compound: CCCCCC(=O)C1=C(O)C(=O)c2c(O)c(O)cc(O)c2C1=O
Activity (REH): 15.8%
Activity [1]: 15.9%

Reference: ChEMBL document CHEMBL3868590, “Quambalarine B, a Secondary Metabolite from Quambalaria cyanescens with Potential Anticancer Properties” (J Nat Prod, 2016)
